Assay results as given in ChEMBL document CHEMBL5678808, “Human target validation of phosphoinositide 3-kinase (PI3K)β: effects on platelets and insulin sensitivity, using AZD6482 a novel PI3Kβ inhibitor” (J Thromb Haemost, 2012).
pIC50: −log10 of the molar value.

Columns and labels:
[1] = target: Proto-oncogene tyrosine-protein kinase Src (Homo sapiens, UniProt P12931); experiment: Inhibition of human src
[2] = target: Tyrosine-protein kinase CSK (Homo sapiens, UniProt P41240); experiment: Inhibition of human CSK
[3] = target: Fibroblast growth factor receptor 1 (Homo sapiens, UniProt P11362); experiment: Inhibition of human FGFR1
Sequence of Fibroblast growth factor receptor 1 (P11362 whole entry): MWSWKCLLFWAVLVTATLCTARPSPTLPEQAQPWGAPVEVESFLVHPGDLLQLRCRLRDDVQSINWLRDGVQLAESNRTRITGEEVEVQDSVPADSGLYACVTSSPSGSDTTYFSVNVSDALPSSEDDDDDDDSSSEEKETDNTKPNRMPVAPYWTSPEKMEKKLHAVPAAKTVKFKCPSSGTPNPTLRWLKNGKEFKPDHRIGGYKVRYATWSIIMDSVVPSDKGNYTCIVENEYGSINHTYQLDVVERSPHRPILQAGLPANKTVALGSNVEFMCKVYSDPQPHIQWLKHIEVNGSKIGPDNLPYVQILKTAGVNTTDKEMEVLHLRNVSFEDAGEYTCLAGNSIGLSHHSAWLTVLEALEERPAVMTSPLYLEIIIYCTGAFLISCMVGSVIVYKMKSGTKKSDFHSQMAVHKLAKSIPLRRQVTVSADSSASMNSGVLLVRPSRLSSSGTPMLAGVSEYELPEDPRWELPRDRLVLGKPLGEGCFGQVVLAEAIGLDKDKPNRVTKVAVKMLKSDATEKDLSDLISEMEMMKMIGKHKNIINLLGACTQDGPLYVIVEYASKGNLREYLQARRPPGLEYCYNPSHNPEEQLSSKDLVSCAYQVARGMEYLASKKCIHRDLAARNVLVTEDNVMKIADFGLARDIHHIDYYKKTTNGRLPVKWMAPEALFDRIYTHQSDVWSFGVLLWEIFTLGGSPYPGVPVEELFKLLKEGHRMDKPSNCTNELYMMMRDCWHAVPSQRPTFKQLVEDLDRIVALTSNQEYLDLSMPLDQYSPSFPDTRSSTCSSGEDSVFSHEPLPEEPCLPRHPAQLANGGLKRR

Rattus norvegicus [4] = species: Rattus norvegicus; experiment: Inhibition of rat AMPK at 10 uM relative to control
[5] = target: Casein kinase 2 (Homo sapiens) (UniProt P67870+P68400+P19784+Q8NEV1); experiment: Inhibition of human CK2 at 10 uM relative to control; type: protein assay
Sequence of Casein kinase 2 (Homo sapiens) (P19784 whole entry, looked up): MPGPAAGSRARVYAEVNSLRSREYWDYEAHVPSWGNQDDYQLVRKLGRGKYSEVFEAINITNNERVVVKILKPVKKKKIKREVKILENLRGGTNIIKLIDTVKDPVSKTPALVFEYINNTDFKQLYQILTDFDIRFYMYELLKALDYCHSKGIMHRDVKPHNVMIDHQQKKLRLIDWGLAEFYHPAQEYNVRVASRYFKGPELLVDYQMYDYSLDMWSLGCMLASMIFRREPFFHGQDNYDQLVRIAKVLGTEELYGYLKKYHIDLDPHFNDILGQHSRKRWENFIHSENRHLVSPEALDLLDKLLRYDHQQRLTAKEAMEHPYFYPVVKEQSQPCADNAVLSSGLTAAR
Sequence of Casein kinase 2 (Homo sapiens) (P67870 whole entry, looked up): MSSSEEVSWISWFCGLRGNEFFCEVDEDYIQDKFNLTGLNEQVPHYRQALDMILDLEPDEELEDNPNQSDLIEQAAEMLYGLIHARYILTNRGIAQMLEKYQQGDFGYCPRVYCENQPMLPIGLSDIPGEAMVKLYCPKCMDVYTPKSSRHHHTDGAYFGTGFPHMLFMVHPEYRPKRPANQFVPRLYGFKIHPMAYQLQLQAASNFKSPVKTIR
Sequence of Casein kinase 2 (Homo sapiens) (P68400 whole entry, looked up): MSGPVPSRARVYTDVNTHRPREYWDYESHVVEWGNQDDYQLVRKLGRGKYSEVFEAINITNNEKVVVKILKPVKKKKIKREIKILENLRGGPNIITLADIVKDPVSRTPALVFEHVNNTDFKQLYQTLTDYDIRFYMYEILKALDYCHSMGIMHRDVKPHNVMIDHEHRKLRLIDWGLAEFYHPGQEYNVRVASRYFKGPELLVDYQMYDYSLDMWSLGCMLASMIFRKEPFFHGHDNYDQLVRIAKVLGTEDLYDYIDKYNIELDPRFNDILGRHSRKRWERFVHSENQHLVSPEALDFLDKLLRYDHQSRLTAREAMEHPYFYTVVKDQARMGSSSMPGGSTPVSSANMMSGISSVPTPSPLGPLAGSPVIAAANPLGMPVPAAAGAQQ
Sequence of Casein kinase 2 (Homo sapiens) (Q8NEV1 whole entry, looked up): as the sequence (P68400 whole entry, looked up) above, with S217R, H236R, V248F, D256G, M351V, A387T counted along it

[6] = target: Mitogen-activated protein kinase 1 (Mus musculus) (UniProt P63085); experiment: Inhibition of mouse MAPK1 at 10 uM relative to control
[7] = target: Mitogen-activated protein kinase 8 (Homo sapiens) (UniProt P45983); experiment: Inhibition of human JNK1 at 10 uM relative to control
[8] = target: 3-phosphoinositide-dependent protein kinase 1 (Homo sapiens) (UniProt O15530); experiment: Inhibition of human PDPK1 at 10 uM relative to control
[9] = target: Calcium/calmodulin-dependent protein kinase type 1 (Homo sapiens) (UniProt Q14012); experiment: Inhibition of human CAMK at 10 uM relative to control
Sequence of Calcium/calmodulin-dependent protein kinase type 1 (Homo sapiens) (Q14012 whole entry, looked up): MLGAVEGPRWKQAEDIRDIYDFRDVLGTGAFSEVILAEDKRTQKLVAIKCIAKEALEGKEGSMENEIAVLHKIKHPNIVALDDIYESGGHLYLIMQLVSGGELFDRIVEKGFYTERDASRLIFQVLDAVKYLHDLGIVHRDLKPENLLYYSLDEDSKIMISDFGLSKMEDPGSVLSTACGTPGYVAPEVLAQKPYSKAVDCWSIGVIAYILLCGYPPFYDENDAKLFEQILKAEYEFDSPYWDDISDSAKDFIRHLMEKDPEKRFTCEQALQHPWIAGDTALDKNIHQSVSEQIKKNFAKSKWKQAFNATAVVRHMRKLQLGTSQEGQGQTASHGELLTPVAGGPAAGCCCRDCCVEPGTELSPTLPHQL

[10] = target: Mitogen-activated protein kinase 15 (Homo sapiens) (UniProt Q8TD08); experiment: Inhibition of human MAPK15 at 10 uM relative to control
Sequence of Mitogen-activated protein kinase 15 (Homo sapiens) (Q8TD08 whole entry): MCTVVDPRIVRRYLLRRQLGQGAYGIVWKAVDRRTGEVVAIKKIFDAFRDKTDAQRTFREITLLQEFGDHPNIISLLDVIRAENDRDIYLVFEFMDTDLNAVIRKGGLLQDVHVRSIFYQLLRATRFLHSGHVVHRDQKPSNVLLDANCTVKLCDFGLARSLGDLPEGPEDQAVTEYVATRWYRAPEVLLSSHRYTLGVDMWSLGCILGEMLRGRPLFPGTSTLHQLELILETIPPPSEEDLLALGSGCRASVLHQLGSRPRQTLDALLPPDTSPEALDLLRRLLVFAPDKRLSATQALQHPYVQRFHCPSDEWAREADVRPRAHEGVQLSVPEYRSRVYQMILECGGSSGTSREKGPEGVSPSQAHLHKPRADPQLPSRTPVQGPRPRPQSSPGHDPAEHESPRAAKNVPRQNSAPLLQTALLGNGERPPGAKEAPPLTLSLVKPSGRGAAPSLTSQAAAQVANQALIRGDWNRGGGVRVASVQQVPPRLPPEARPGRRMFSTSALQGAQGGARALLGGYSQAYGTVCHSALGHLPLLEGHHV

[11] = target: Inhibitor of nuclear factor kappa-B kinase subunit beta (Homo sapiens) (UniProt O14920); experiment: Inhibition of human IKKb at 10 uM relative to control
[12] = target: MAP kinase-activated protein kinase 3 (Homo sapiens) (UniProt Q16644); experiment: Inhibition of human MAPKAP-K3 at 10 uM relative to control
Sequence of MAP kinase-activated protein kinase 3 (Homo sapiens) (Q16644 whole entry, looked up): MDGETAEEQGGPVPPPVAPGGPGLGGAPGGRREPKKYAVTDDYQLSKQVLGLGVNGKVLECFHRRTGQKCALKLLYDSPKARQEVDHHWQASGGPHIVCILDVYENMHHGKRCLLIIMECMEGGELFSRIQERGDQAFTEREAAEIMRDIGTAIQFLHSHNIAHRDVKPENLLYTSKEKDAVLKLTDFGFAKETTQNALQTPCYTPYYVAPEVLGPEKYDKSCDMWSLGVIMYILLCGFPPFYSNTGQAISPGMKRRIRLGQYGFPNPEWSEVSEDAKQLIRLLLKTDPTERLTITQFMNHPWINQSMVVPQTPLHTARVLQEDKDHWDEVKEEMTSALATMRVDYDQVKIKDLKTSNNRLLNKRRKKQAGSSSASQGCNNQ

[13] = target: MAP/microtubule affinity-regulating kinase 3 (Homo sapiens) (UniProt P27448); experiment: Inhibition of human MARK3 at 10 uM relative to control
Sequence of MAP/microtubule affinity-regulating kinase 3 (Homo sapiens) (P27448 whole entry, looked up): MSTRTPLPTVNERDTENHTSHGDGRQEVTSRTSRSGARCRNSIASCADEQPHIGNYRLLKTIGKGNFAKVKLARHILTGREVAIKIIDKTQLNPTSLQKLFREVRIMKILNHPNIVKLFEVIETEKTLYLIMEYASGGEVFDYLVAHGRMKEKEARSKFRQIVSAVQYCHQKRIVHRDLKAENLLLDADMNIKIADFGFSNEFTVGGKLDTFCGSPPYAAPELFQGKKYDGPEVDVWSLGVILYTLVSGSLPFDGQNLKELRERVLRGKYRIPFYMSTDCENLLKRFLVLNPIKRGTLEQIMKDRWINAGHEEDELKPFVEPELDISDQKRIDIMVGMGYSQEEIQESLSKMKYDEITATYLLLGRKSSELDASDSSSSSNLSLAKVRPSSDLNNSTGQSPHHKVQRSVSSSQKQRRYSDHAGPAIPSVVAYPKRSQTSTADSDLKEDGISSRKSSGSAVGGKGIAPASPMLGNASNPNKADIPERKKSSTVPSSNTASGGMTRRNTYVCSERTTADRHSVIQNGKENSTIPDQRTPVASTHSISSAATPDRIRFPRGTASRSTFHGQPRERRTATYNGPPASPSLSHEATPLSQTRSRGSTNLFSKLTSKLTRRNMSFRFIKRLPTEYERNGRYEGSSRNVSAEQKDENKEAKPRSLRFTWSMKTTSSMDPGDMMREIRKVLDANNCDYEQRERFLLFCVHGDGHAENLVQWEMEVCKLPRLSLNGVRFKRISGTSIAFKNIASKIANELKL

[14] = target: Dual specificity tyrosine-phosphorylation-regulated kinase 3 (Homo sapiens) (UniProt O43781); experiment: Inhibition of human DYRK3 phosphorylation at 10 uM relative to control
[15] = target: Maternal embryonic leucine zipper kinase (Homo sapiens) (UniProt Q14680); experiment: Inhibition of human MELK at 10 uM relative to control
[16] = Inhibition of PI3Kbeta in Beagle dog whole blood assessed as reduction in ADP-induced thrombus formation at 1 uM relative to control; details: Canis lupus familiaris, condition thrombotic disease
Rattus norvegicus [17] = experiment: Insulin sensitizing activity in Sprague-Dawley rat hyperinsulinemic-euglycemic glucose clamp model assessed as glucose infusion rate required to maintain euglycemia during infusion of human insulin at 6000 ug/kg/min, iv for 2 mins followed by 300 ug/kg/min, iv for 28 mins measured during clamp 2 (reference value: 138 +/- 4 umol/min/kg); type: functional; details: time 30 min, 0.5 h
Summary of the method: (§1)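 Anesthetized rats; hyperinsulinemic–euglycemic clamp with human insulin infused. A baseline clamp (Clamp1) was followed by a second clamp (Clamp2) with vehicle or drug i.v. The drug was given as a low dose (1000 μg kg−1 + 50 μg kg min−1) or a high dose (6000 μg kg−1 + 300 μg kg min−1). Steady-state glucose infusion rate for euglycemia was recorded, with plasma glucose, human insulin and total insulin; mean ± SEM, n = 4–5/group.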

[18] = Plasma concentration in Sprague-Dawley rat hyperinsulinemic-euglycemic glucose clamp model at […], iv for 2 mins followed by 50 ug/kg/min, iv for 28 mins; type: ADME, organism-based; details: time 30 min
Summary of the method: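 Plasma drug levels were sampled during the drug-infusion clamp period (Clamp2) in anesthetized rats under a human-insulin hyperinsulinemic–euglycemic clamp. I.v. regimens were 1000 μg kg−1 + 50 μg kg min−1 or 6000 μg kg−1 + 300 μg kg min−1; mean ± SEM, n = 4–5/group.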

Rattus norvegicus [19] = experiment: (§2) Insulin sensitizing activity in Sprague-Dawley rat hyperinsulinemic-euglycemic glucose clamp model assessed as glucose level during infusion of human insulin at 1000 ug/kg/min, iv for 2 mins followed by 50 ug/kg/min, iv for 28 mins measured during clamp 2 by colorimetry (reference value: 8.1 +/- 0.7 mM); type: functional; details: time 30 min, 0.5 h; summary of the method: as §1
Rattus norvegicus [20] = experiment: as §2, with “6000” for “1000”, “300” for “50”; type: functional; details: time 30 min, 0.5 h; summary of the method: as §1
Rattus norvegicus [21] = experiment: Insulin sensitizing activity in Sprague-Dawley rat hyperinsulinemic-euglycemic glucose clamp model assessed as human insulin level during infusion of human insulin at 6000 ug/kg/min, iv for 2 mins followed by 300 ug/kg/min, iv for 28 mins measured during clamp 1 (reference value: 1.7 +/- 0.1 nM); type: functional; details: time 30 min, 0.5 h; summary of the method: as §1
Rattus norvegicus [22] = experiment: Insulin sensitizing activity in Sprague-Dawley rat hyperinsulinemic-euglycemic glucose clamp model assessed as basal total insulin level during infusion of human insulin at 6000 ug/kg/min, iv for 2 mins followed by 300 ug/kg/min, iv for 28 mins (reference value: 0.3 +/- 0.1 nM); type: functional; details: time 30 min, 0.5 h; summary of the method: as §1
Rattus norvegicus [23] = experiment: Insulin sensitizing activity in Sprague-Dawley rat hyperinsulinemic-euglycemic glucose clamp model assessed as total insulin level during infusion of human insulin at 6000 ug/kg/min, iv for 2 mins followed by 300 ug/kg/min, iv for 28 mins measured during clamp 2 (reference value: 2.2 +/- 0.1 nM); type: functional; details: time 30 min, 0.5 h; summary of the method: as §1
[24] = Toxicity in Sprague-Dawley rat assessed as change in heart rate at 1000 ug/kg, iv for 2 mins followed by 50 ug/kg/min, iv for 28 mins; type: organism-based; details: in vivo, 1 mg/kg, 0.5 h, time 30 min
Summary of the method: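 Overnight-fasted anesthetized rats got three consecutive escalating i.v. doses over 30 min each (n = 4/group). Heart rate and blood pressure were followed alongside end-of-interval blood samples for plasma drug exposure, glucose and insulin (relative HOMA index experiments).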

[25] = Elimination half life in human at 40.5 to 455.8 mg, iv administered for 3 hrs via infusion by LC-MS/MS analysis; type: ADME, organism-based; details: in vivo, dose 40.5-455.8 mg, read-out: beta t1/2
Summary of the method: (§3)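 Randomized, double-blind, placebo-controlled single ascending-dose study in healthy male volunteers aged 18–36. Each subject received a 3-h i.v. infusion (0.9–455.8 mg). Plasma levels were measured by protein precipitation and LC-MS/MS (LLOQ 0.005 μm), with non-compartmental PK analysis. Half-life was calculated only for the four highest dose groups. The 3-h sample was taken as Css.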

[26] = Clearance in human at 0.9 to 455.8 mg, iv administered for 3 hrs via infusion by LC-MS/MS analysis; type: ADME, organism-based; details: in vivo, dose 0.9-455.8 mg; summary of the method: as §3
[27] = Volume of distribution at steady state in human at 0.9 to 455.8 mg, iv administered for 3 hrs via infusion by LC-MS/MS analysis; type: ADME, organism-based; details: in vivo, dose 0.9-455.8 mg
Summary of the method: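 Healthy male volunteers (18–36 years) in a randomized, double-blind, placebo-controlled single ascending-dose study received a 3-h i.v. infusion. Plasma drug levels were measured by protein precipitation then LC-MS/MS (LLOQ 0.005 μm). Non-compartmental pharmacokinetic analysis was used; median (range) across dose levels reported.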

[28] = Renal clearance (0 to 24 hrs) in human at 121.5 to 364.5 mg, iv administered for 3 hrs via infusion by LC-MS/MS analysis; details: in vivo

Sequence of Proto-oncogene tyrosine-protein kinase Src (P12931 2-536 limits assumed): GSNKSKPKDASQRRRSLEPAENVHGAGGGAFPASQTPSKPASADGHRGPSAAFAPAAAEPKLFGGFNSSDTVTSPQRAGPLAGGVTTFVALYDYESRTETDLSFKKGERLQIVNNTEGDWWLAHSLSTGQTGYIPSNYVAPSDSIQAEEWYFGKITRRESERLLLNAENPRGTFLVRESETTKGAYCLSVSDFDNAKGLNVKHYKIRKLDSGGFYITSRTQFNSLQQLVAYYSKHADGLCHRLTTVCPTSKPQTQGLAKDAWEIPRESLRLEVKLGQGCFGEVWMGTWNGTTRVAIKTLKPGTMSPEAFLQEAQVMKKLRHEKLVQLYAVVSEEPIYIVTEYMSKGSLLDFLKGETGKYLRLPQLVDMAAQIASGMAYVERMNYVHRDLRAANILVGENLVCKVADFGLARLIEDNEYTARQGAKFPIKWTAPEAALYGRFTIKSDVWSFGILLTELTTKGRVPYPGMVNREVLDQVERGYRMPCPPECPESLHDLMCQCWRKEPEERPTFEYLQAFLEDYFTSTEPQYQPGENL

- pIC50 [1]: 4.43
- pIC50 [2]: 4.05
- pIC50 [3]: < 3.16
- inhibition (Rattus norvegicus [4]): 14%
- inhibition [5]: 4.2%
- inhibition [6]: 3.6%
- inhibition [7]: 9.1%
- inhibition [8]: 16%
- inhibition [9]: 9.7%
- inhibition [11]: -8.9%
- inhibition [12]: 8.3%
- inhibition [13]: -7.3%
- inhibition [14]: 16%
- inhibition [15]: 17%
- concentration at 0.5 h [18]: 2300 nM
- half-life [25]: ~20 min
- clearance [26]: 1180 mL/min
- Vd [27]: 48 L
- CL renal at 3 h [28]: 1.5 mL/min
SMILES: Cc1cc([C@@H](C)Nc2ccccc2C(=O)O)c2nc(N3CCOCC3)cc(=O)n2c1 [AZD-6482]
- inhibition [10]: 14%
- inhibition at 1 µM [16]: > 80%
- Activity (Rattus norvegicus [17]): 38 µmol/min/kg
- Activity (Rattus norvegicus [19]): 7.2 mM
- Activity (Rattus norvegicus [20]): 7.8 mM
- Activity (Rattus norvegicus [21]): 1.9 nM
- Activity (Rattus norvegicus [22]): 0.4 nM
- Activity (Rattus norvegicus [23]): 3.4 nM
- Activity [24]: Non-Toxic
